# Calls of active or inactive are those of the source. The calls are words filed in the database; no cut-off is given here.
# Columns and labels:
# PC-3 [1] = test: Reduction of Mycoplasma hominis-stimulated IL8 secretion in human PC3 cells; type: functional; design: scale not given: the % may be the effect or the level left
# Method in brief: (§1)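 Cells seeded, transfected 24 h later, given GFLX 16 μg/ml 24 h after transfection. Then serum-free medium with fresh GFLX plus stimulus: PGN 1 μg/ml, M. hominis membrane fraction 0.1 μg/ml or […] for 6 h; TNF-α 10 ng/ml for 2 h. IL-8 in supernatant by ELISA; means ± SD, three experiments.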
# PC-3 [2] = test: Suppression of PMA-stimulated IL8 secretion in human PC3 cells; type: functional; method in brief: as §1
# PC-3 [3] = test: Suppression of TNF alpha-stimulated IL8 secretion in human PC3 cells; type: functional, cell-based; method in brief: as §1
# PC-3 [4] = test: Suppression of 0.1 ng/ml LPS-stimulated IL8 secretion in human PC3 cells; type: functional
# PC-3 [5] = test: Suppression of 1 ng/ml LPS-stimulated IL8 secretion in human PC3 cells; type: functional
# PC-3 [6] = test: Suppression IL8 secretion in human PC3 cells at 16 ug/ml added simultaneously with TNF alpha; type: functional
# Method in brief: (§2)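 PC-3 cells seeded 2 × 10^5/well and grown 24 h. GFLX 16 μg/ml added together with TNF-α (0, 5, 10, 25 ng/ml), or 30 or 60 min after it. Total TNF-α exposure 120 min. Secreted IL-8 measured by ELISA; means ± SD of three experiments.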
# PC-3 [7] = test: Suppression of TNF alpha-stimulated IL8 secretion in human PC3 cells at 16 ug/ml added 30 mins after stimulation; type: functional; conditions: PC-3, 0.5 h; method in brief: as §2
# PC-3 [8] = test: Suppression of TNF alpha-stimulated IL8 secretion in human PC3 cells at 16 ug/ml added 60 mins after stimulation; type: functional, cell-based; method in brief: as §2
# PC-3 [9] = test: Inhibition of peptidoglycan-induced NF kappaB activation in human PC3 cells at 16 ug/ml; type: functional, cell-based
# Method in brief: (§3)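 Cells transiently transfected (FuGENE 6) with NF-κB firefly luciferase reporter plus pRL-TK Renilla control. After 24 h, GFLX 16 μg/ml for 24 h, then serum-free medium with GFLX again. Stimulation: PGN 1 μg/ml or M. hominis membrane fraction 0.1 μg/ml for 6 h, TNF-α 10 ng/ml for 2 h. Dual luciferase read-out; three experiments.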
# PC-3 [10] = test: Cytotoxicity against human PC3 cells at 2 ug/ml relative to control; type: cell-based
# Method in brief: (§4)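 PC-3 cells seeded 5 × 10^4/well, grown 24 h, then exposed to GFLX (from 2 mg/ml stock in 0.1 N NaOH; equal NaOH as control) for 48 h. Viability read with a modified MTT method (cell counting kit 8), expressed as % of untreated controls; mean ± SD, n = 3.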
# PC-3 [11] = test: Cytotoxicity against human PC3 cells at 4 ug/ml relative to control; type: cell-based; method in brief: as §4
# PC-3 [12] = test: Cytotoxicity against human PC3 cells at 16 ug/ml relative to control; type: cell-based; method in brief: as §4
# PC-3 [13] = test: Decrease in IL8 secretion in human PC3 cells; type: functional, cell-based
# Method in brief: (§5)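 PC-3 cells seeded 2 × 10^5/well, grown 24 h, washed with PBS and switched to serum-free RPMI 1640. GFLX added (0.1 N NaOH vehicle control) and cells incubated 24 h without stimulus. IL-8 in medium quantified by ELISA; means ± SD of three experiments.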
# PC-3 [14] = test: Decrease in IL8 secretion in human PC3 cells at 4 ug/ml; type: functional; design: scale not given: the % may be the effect or the level left; method in brief: as §5
# PC-3 [15] = test: Decrease in IL8 secretion in human PC3 cells at 16 ug/ml; type: functional; design: scale not given: the % may be the effect or the level left; method in brief: as §5
# PC-3 [16] = test: Reduction of peptidoglycan-stimulated IL8 secretion in human PC3 cells; type: functional; design: scale not given: the % may be the effect or the level left; method in brief: as §1
# PC-3 [17] = test: Inhibition of Mycoplasma hominis-induced NF kappaB activation in human PC3 cells at 16 ug/ml; type: functional, cell-based; method in brief: as §3
# PC-3 [18] = test: Inhibition of TNF alpha-induced NF kappaB activation in human PC3 cells at 16 ug/ml; type: functional, cell-based; method in brief: as §3
# PC-3 [19] = test: Inhibition of TNF alpha-stimulated IL8 mRNA expression in human PC3 cells at 16 ug/ml after 48 hrs; type: functional, cell-based
# Method in brief: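 PC-3 cells seeded 4 × 10^5 per 35-mm dish, grown 24 h, then GFLX 16 μg/ml for 48 h with medium and drug refreshed every 24 h. Cells moved to serum-free RPMI with GFLX and given TNF-α 10 ng/ml for 4 h. TRIzol RNA, oligo(dT) RT, 23-cycle PCR for IL-8 and β-actin. Densitometric IL-8/β-actin band ratio.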
# PC-3 [20] = test: Suppression of TNF alpha-stimulated IL8 promoter activity in human PC3 cells; type: functional, cell-based
# Method in brief: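 PC-3 cells transfected with IL-8 promoter (−1481 to +44 bp) in pGL3-Basic plus pRL-TK. 24 h later, GFLX at 0, 2, 4 or 16 μg/ml for 24 h. Serum-free medium with same GFLX and TNF-α 10 ng/ml for 2 h. Dual luciferase read-out; means ± SD, three experiments.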
# PC-3 [21] = test: Suppression of TNF alpha-stimulated IL8 D-170 mutant promoter activity in human PC3 cells at 16 ug/ml dual luciferase reporter assay; type: functional, cell-based
# Method in brief: (§6)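 PC-3 cells seeded 4 × 10^4/well and transfected with an IL-8 5′-deletion luciferase construct plus pRL-TK. 24 h later, GFLX 16 μg/ml for 24 h. Then serum-free medium, fresh GFLX and TNF-α 10 ng/ml for 2 h. Promoter activity by dual luciferase assay; means ± SD of three experiments.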
# PC-3 [22] = test: Suppression of TNF alpha-stimulated IL8 D-240 mutant promoter activity in human PC3 cells at 16 ug/ml dual luciferase reporter assay; type: functional, cell-based; method in brief: as §6
# PC-3 [23] = test: Suppression of TNF alpha-stimulated IL8 D-188 mutant promoter activity in human PC3 cells at 16 ug/ml dual luciferase reporter assay; type: functional, cell-based; method in brief: as §6
# [24] = Decrease in IL8 secretion in human prostatic myofibroblast cells at 4 ug/ml; type: functional; design: scale not given: the % may be the effect or the level left
# [25] = Decrease in IL8 secretion in human prostatic myofibroblast cells at 16 ug/ml; type: functional; design: scale not given: the % may be the effect or the level left
# PC-3 [26] = test: Suppression of TNF alpha-stimulated IL8 mutant promoter activity in human PC3 cells at 16 ug/ml by dual luciferase reporter assay
compound,measurement,setting,value
COc1c(N2CCNC(C)C2)c(F)cc2c(=O)c(C(=O)O)cn(C3CC3)c12 (stereo unspecified) [GATIFLOXACIN],Activity,PC-3 [1],52%
same,Activity,PC-3 [2],34%
same,Activity,PC-3 [3],Active
same,Activity,PC-3 [4],19%
same,Activity,PC-3 [5],16%
same,Activity,PC-3 [6],37%
same,inhibition at 16 µg/mL,PC-3 [7],25%
same,Activity,PC-3 [8],Active
same,Activity,PC-3 [9],inactive
same,Activity,PC-3 [10],97.6%
same,Activity,PC-3 [11],100%
same,Activity,PC-3 [12],96.6%
same,Activity,PC-3 [13],Dose-dependent effect
same,Activity,PC-3 [14],22%
same,Activity,PC-3 [15],38%
same,Activity,PC-3 [16],42%
same,Activity,PC-3 [17],inactive
same,Activity,PC-3 [18],inactive
same,Activity,PC-3 [19],Active
same,Activity,PC-3 [20],Active
same,Activity,PC-3 [21],inactive
same,Activity,PC-3 [22],Active
same,Activity,PC-3 [23],Active
same,Activity,[24],19%
same,Activity,[25],50%
same,Activity,PC-3 [26],Active

# From ChEMBL document CHEMBL1142061, “The 6-fluoro-8-methoxy quinolone gatifloxacin down-regulates interleukin-8 production in prostate cell line PC-3” (Antimicrob Agents Chemother, 2007)
